According to paper PMC4894453 (Scientific Reports, 2014):
Values after ≈ are worked out from the molar mass of the structure shown. “Also recorded” adds a separate entry of the source. Where two headings read alike, the source gives them in different places.

Tests used:
S. aureus Newman [1] = experiment: Membrane potential by flow cytometry with DiOC2; assay type: cell-based, Staphylococcus aureus; details: DiOC2(3); for dissipation of the membrane potential: 10 μM, 30 min
Method in brief: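 Exponential-phase S. aureus Newman (OD600 ≈ 0.3, Mueller-Hinton II broth) treated with test compound at 100, 10 or 1 μM for 30 min at 37°C. Cells stained 5 min with 30 μM DiOC2(3) and run on flow cytometry (10,000 events, 488 nm excitation, green and red emission). Red/green fluorescence ratio histograms compared. CCCP was the positive control; at least two independent samples.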

[2] = test system: Vero cells (kidney epithelial cells; ATCC CCL-81); experiment: Cytotoxicity, CellTiter-Glo viability; assay type: cell-based; details: for Selectivity index: Cytotox IC50/MIC against methicillin-susceptible S. aureus Newman; for Cytotox IC50: Vero kidney cells, 72 h, 50% reduction of viability
Method in brief: (§1)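 Vero kidney epithelial cells exposed 72 h to test compound (final 200–0.1 μg/ml in DMEM; diluted from 10 mg/ml DMSO stocks). Viability read by CellTiter-Glo luminescence. IC50 is the concentration giving 50% viability loss, from curve fitting. Selectivity index is the cytotoxic IC50 divided by the MIC against S. aureus Newman.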

[3] = test system: methicillin-resistant Staphylococcus aureus N315; experiment: MIC, microbroth dilution, MRSA; assay type: cell-based; details: for MIC: Staphylococcus aureus, MRSA, read-out: MIC against Gram-positive bacteria, MRSA; for MIC against Gram-positive bacteria, MRSA: S. aureus N315, 18–20 h
Method in brief: (§2)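 CLSI microbroth dilution in Mueller-Hinton broth. Test compound at final 200–0.1 μg/ml, diluted from 10 mg/ml DMSO stocks. Plates incubated 18–20 h. MIC is the lowest concentration preventing visible growth.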

[4] = test system: Bacillus anthracis sterne; experiment: microbe, parasite or virus in culture; assay type: cell-based; details: for MIC: Bacillus anthracis, read-out: MIC against Gram-positive bacteria, BA; for MIC against Gram-positive bacteria, BA: 18–20 h
[5] = test system: Clostridium difficile BAA 1803; experiment: MIC, microbroth dilution, anaerobic, Clostridium difficile; assay type: cell-based; details: for MIC: Clostridioides difficile, BAA1803, 24 h, read-out: MIC against Gram-positive bacteria, CD, Clostridium difficile BAA 1803; for MIC / MIC against Gram-positive bacteria, CD: Brain-heart infusion broth, 24 h, anaerobic; for MIC against Gram-positive bacteria, CD: Clostridium difficile BAA 1803
[6] = test system: panel of clinical relevant Gram-positive pathogens; experiment: MIC, statements over the Gram-positive panel; assay type: cell-based; details: read-out: MIC over the Gram-positive panel
[7] = test system: Streptococcus pyogenes ATCC 700294; experiment: MIC, microbroth dilution, Streptococcus pyogenes; assay type: cell-based; details: for MIC: Streptococcus pyogenes, ATCC700294, read-out: MIC against Gram-positive bacteria, SP; for MIC against Gram-positive bacteria, SP: Streptococcus pyogenes ATCC 700294, 18–20 h
[8] = test system: methicillin-susceptible Staphylococcus aureus Newman; experiment: MIC, microbroth dilution, MSSA; assay type: cell-based; details: for MIC against Gram-positive bacteria, MSSA: S. aureus Newman, 18–20 h
Method in brief: as §2

[9] = test system: Streptococcus pneumoniae R6; experiment: MIC, microbroth dilution, Streptococcus pneumoniae; assay type: cell-based; details: for MIC: Streptococcus pneumoniae, R6, read-out: MIC against Gram-positive bacteria, SPn; for MIC against Gram-positive bacteria, SPn: Streptococcus pneumoniae R6, 18–20 h
Method in brief: as §2

[10] = test system: Bacillus subtilis ATCC 23857; experiment: MIC, microbroth dilution, Bacillus subtilis; assay type: cell-based; details: for MIC: Bacillus subtilis, ATCC23857, read-out: MIC against Gram-positive bacteria, BS; for MIC against Gram-positive bacteria, BS: Bacillus subtilis ATCC 23857, 18–20 h
Method in brief: as §2

[11] = test system: Enterococcus faecalis ATCC 33186; experiment: MIC, microbroth dilution, Enterococcus faecalis; assay type: cell-based; details: for MIC: Enterococcus faecalis; for MIC against Gram-positive bacteria, EF: Enterococcus faecalis ATCC 33186
S. aureus Newman [12] = experiment: Membrane permeability by flow cytometry with propidium iodide; assay type: cell-based, Staphylococcus aureus; details: 10 μM, 30 min, concentrations causing dissipation of the membrane potential
Method in brief: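 S. aureus Newman grown in Mueller-Hinton II broth to OD600 ≈ 0.3 and exposed to test compound at 10 μM for 30 min. Propidium iodide (10 μM) added for 10 min in the dark. Flow cytometry: 10,000 events, 488 nm excitation, red fluorescence; event histograms compared. Thioridazine at 100 μg/mL served as positive control.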

S. aureus Newman [13] = experiment: Macromolecular synthesis, radiolabelled precursors; assay type: cell-based, Staphylococcus aureus; details: 1 and 4 × MIC, 20 min
Method in brief: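 Three independent S. aureus Newman cultures grown to mid-log phase (OD600 ≈ 0.3), then pulsed with 1 μCi/mL [methyl-3H]thymidine, [5,6-3H]uridine or [4,5-3H]leucine. After 5 min, test compound added at 1 and 4× its Newman MIC for 20 min at 37°C. Cold 10% TCA precipitates collected on GF/C filters, washed with 95% ethanol and counted by scintillation; expressed as relative percent activity. Controls: novobiocin, rifampicin, tetracycline.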

[14] = test system: erythrocytes of defibrinated sheep blood; experiment: Hemolysis assay; assay type: cell-based; details: sheep erythrocytes 5% in PBS, 37°C, 90 min
Method in brief: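 Defibrinated sheep blood spun at 350 rcf for 20 min; plasma and buffy coat discarded. Erythrocytes washed three times in PBS pH 7.4, then made to a 5% v/v suspension. Suspension mixed 1:1 with two-fold serial dilutions of test compound, with Triton X-100 as positive control. Incubated 37°C for 90 min and centrifuged; supernatant OD540 read. Lysis = (sample − blank)/positive control; EC50 from curve fitting.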

[15] = Cytotoxicity, CellTiter-Glo viability; assay type: cell-based; details: African green monkey, Vero cells (kidney epithelial cells; ATCC CCL-81)
Method in brief: as §1

[16] = ATCC33186, read-out: MIC against Gram-positive bacteria, EF, Enterococcus faecalis ATCC 33186, Mueller-Hinton broth, 18–20 h

| Compound | dissipation of the membrane potential (S. aureus Newman [1]) | Selectivity index [2] | MIC [3] | MIC [4] | MIC [5] | MIC [6] | MIC [7] | MIC [9] | MIC [10] | MIC [11, 16] | physical integrity of the S. aureus membrane (propidium iodide uptake) (S. aureus Newman [12]) | MIC against Gram-positive bacteria, EF ([11]; Mueller-Hinton broth, 18–20 h) | biosynthesis of DNA, RNA and protein (S. aureus Newman [13]) | Cytotox IC50 [2] | Hemolysis EC50 [14] | MIC against Gram-positive bacteria, MRSA [3] | MIC against Gram-positive bacteria, BA [4] | MIC against Gram-positive bacteria, CD [5] | MIC against Gram-positive bacteria, SP [7] | MIC against Gram-positive bacteria, MSSA [8] | also measured |
| --- | --- | --- | --- | --- | --- | --- | --- | --- | --- | --- | --- | --- | --- | --- | --- | --- | --- | --- | --- | --- | --- |
| CCCCCCC/C=C/C(=O)N1C(=O)/C(=C(\O)CCCC)C(=O)C1CC(C)C (stereo not drawn) [Compound 6, (Z)-1-((E)-dec-2-enoyl)-3-(1-hydroxypentylidene)-5-isobutylpyrrolidine-2,4-dione] | slightly lower than reutericyclin; also recorded: did not rapidly dissipate the membrane potential | >58 | < 0.1 µg/mL | 0.39 µg/mL (≈ 0.996 µM) | < 0.03 µg/mL | < 1 µg/mL | 3.13 µg/mL (≈ 7.99 µM) | 3.13 µg/mL (≈ 7.99 µM) | 0.39 µg/mL (≈ 0.996 µM) | 0.2 µg/mL (≈ 0.511 µM) | did not disrupt the physical integrity | – | – | – | – | – | – | – | – | – | fold improvement in activity over reutericyclin ([5]; C. difficile): > 3 fold; fold improvement in activity over reutericyclin ([8]; S. aureus, strain not given): > 4 fold |
| C/C(O)=C1\C(=O)C(CC(C)C)N(C(=O)CCCCCc2ccccc2)C1=O (stereo not drawn) [Compound 5, (Z)-3-(1-hydroxyethylidene)-5-isobutyl-1-(6-phenylhexanoyl)pyrrolidine-2,4-dione] | slightly lower than reutericyclin | 14 | < 0.1 µg/mL | > 200 µg/mL | – | – | 3.13 µg/mL (≈ 8.43 µM) | 0.78 µg/mL (≈ 2.1 µM) | 1.56 µg/mL (≈ 4.2 µM) | – | did not disrupt the physical integrity | 0.78 µg/mL (≈ 2.1 µM) | reduced | – | – | – | – | – | – | – | fold improvement in activity over reutericyclin ([3]; MRSA N315): 4 fold; fold improvement in activity over reutericyclin ([7]; Strep. pyogenes): 2 fold; fold improvement in activity over reutericyclin ([9]; Strep. pneumoniae): 4 fold |
| CCCCCCC/C=C/C(=O)N1C(=O)/C(=C(\O)C2CCN(C(=O)OC(C)(C)C)CC2)C(=O)[C@H]1CC(C)C [Compound 10, tert-butyl4-((Z)-((R)-1-((E)-dec-2-enoyl)-5-isobutyl-2,4-dioxopyrrolidin-3-ylidene)(hydroxy)methyl) piperidine-1-carboxylate] | – | – | – | – | – | – | – | – | – | – | – | 0.39 µg/mL (≈ 0.752 µM) | – | 14.22 µg/mL | 61.61 µg/mL | 0.2 µg/mL (≈ 0.386 µM) | 0.78 µg/mL (≈ 1.5 µM) | 0.25 µg/mL (≈ 0.482 µM) | 3.13 µg/mL (≈ 6.03 µM) | 0.40 µg/mL (≈ 0.771 µM) | MIC against Gram-positive bacteria, SPn [9]: 3.13 µg/mL (≈ 6.03 µM); MIC against Gram-positive bacteria, BS [10]: 1.56 µg/mL (≈ 3.01 µM) |
| CCCCCCC/C=C/C(=O)N1C(=O)/C(=C(\O)c2ccc(F)cc2)C(=O)C1CC(C)C (stereo not drawn) [Compound 13, (Z)-1-((E)-dec-2-enoyl)-3-((4-fluorophenyl)(hydroxy)methylene)-5-isobutylpyrrolidine-2,4-dione] | reduced the membrane potential in a manner similar to reutericyclin | 67 | < 0.1 µg/mL | 0.39 µg/mL (≈ 0.908 µM) | < 0.03 µg/mL | < 1 µg/mL | 6.25 µg/mL (≈ 14.6 µM) | 12.5 µg/mL (≈ 29.1 µM) | 0.39 µg/mL (≈ 0.908 µM) | 0.2 µg/mL (≈ 0.466 µM) | did not disrupt the physical integrity | – | reduced | – | – | – | – | – | – | – | – |
| CC(=O)C1=C(O)C(CC(C)C)NC1=O (stereo not drawn) [Compound 2, 3-acetyl-4-hydroxy-5-isobutyl-1H-pyrrol-2(5H)-one] | – | 1 | > 200 µg/mL | > 200 µg/mL | – | > 200 µg/mL | > 200 µg/mL | > 200 µg/mL | > 200 µg/mL | – | – | – | – | – | – | – | – | – | – | – | effect on the membrane potential (S. aureus Newman [1]; up to 100 μM): failed to affect the membrane potential; IC50 at 72 h [15]: 217 µg/mL (≈ 1100 µM); MIC ([11]; ATCC33186, read-out: MIC against Gram-positive bacteria, EF): > 200 µg/mL |
| (Z)-1-((E)-dec-2-enoyl)-3-(1-hydroxyethylidene)-5-isobutylpyrrolidine-2,4-dione [Compound 1, reference compound] | – | – | – | – | – | – | – | – | – | – | did not disrupt the physical integrity | 0.20 µg/mL | reduced | 7.46 µg/mL | 27.87 µg/mL | 0.4 µg/mL | 0.20 µg/mL | 0.09 µg/mL | 6.25 µg/mL | 0.78 µg/mL | dissipation of the membrane potential (S. aureus Newman [1]; listed as reutericyclin): completely dissipated; Cytotox IC50 ([2]; listed as reutericyclin): 7.5 µg/mL; MIC against Gram-positive bacteria, SPn [9]: 3.13 µg/mL; MIC against Gram-positive bacteria, BS [10]: 0.39 µg/mL |
